This note sets out measurements from ChEMBL document CHEMBL1158167, “Synthesis, binding properties and receptor docking of 4-halo-6-[2-(4-arylpiperazin-1-yl)ethyl]-1H-benzimidazoles, mixed ligands of D2 and 5-HT1A receptors” (Eur J Med Chem, 2008).

Each structure is given as a SMILES string. pKi: −log10 of the molar value.

A short description of test [1]: Displacement of [3H]8-OH-DPAT from 5HT1A receptor in bovine hippocampi synaptosomal membrane by liquid scintillation spectrometry. It counts as tissue-based, Bos taurus, Hippocampus. (Loss of bound radioactivity is the signal in a displacement assay; it reports binding, not function.)
A further test deals with D(1A) dopamine receptor (Bos taurus, UniProt Q95136). Description: Displacement of [3H]SCH23390 from dopamine D1 receptor in bovine caudate nuclei synaptosomal membrane by liquid scintillation spectrometry.
For a further test, the target named is D(2) dopamine receptor (Bos taurus, UniProt P20288). Description: Displacement of [3H]Spiperone from dopamine D2 receptor in bovine caudate nuclei synaptosomal membrane by liquid scintillation spectrometry. In short, it runs like this: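 Membranes (0.7 mg/ml protein) incubated 20 min at 37 °C with 0.2 nM [3H]spiperone and 8–10 test compound concentrations (10^-5–10^-10 M). Ketanserin […] blocks 5-HT2 sites. Nonspecific binding defined with […] (+)-butaclamol. GF/C filtration, scintillation counting. Ki; 3–4 experiments in triplicate.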

As usually defined, the pKi is −log10 of the Ki, conventionally taken in molar units.

D(2) dopamine receptor, sequence (P20288 whole entry): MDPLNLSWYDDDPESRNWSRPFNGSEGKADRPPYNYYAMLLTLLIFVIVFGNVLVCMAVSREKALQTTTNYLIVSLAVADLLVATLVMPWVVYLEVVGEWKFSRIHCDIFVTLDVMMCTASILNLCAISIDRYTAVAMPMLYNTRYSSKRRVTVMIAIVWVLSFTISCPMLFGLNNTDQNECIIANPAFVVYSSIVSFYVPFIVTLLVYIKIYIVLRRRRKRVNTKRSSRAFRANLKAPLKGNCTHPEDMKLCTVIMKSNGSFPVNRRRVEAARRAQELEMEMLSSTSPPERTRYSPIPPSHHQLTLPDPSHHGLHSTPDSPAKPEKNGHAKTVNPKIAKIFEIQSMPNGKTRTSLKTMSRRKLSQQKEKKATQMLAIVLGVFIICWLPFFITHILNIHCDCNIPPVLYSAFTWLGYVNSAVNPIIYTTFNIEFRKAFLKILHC
D(1A) dopamine receptor, sequence (Q95136 whole entry): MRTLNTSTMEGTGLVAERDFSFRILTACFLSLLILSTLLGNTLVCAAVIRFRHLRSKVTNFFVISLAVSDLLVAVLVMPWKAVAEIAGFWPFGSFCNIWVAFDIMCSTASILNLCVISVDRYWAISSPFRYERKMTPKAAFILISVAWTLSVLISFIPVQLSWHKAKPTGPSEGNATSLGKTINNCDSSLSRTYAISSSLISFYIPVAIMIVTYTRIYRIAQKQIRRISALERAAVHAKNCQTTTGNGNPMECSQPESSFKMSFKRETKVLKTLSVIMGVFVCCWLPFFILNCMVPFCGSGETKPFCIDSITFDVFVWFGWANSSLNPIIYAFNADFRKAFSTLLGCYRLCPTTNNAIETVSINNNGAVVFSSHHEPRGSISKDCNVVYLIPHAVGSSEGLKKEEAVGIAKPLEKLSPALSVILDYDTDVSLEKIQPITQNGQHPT

`c1ccc(N2CCN(CCc3ccc4nc[nH]c4c3)CC2)cc1`: the pKi in test [1] was 6.71; at D(1A) dopamine receptor it was less than 6.00; on D(2) dopamine receptor, 6.86.

With `Brc1cc(CCN2CCN(c3ccccc3)CC2)cc2[nH]cnc12`, the figures for the pKi (in test [1]; on D(1A) dopamine receptor; on D(2) dopamine receptor) were 7.62, less than 6.00 and 7.21, respectively.

As for `COc1ccccc1N1CCN(CCc2ccc3nc[nH]c3c2)CC1`, the results for the pKi (in test [1]; at D(2) dopamine receptor) were 7.69 and 7.88, respectively.

For the molecule `FC(F)(F)c1cccc(N2CCN(CCc3cc(Cl)c4nc[nH]c4c3)CC2)c1`, the pKi in test [1] was 7.68; at D(1A) dopamine receptor, less than 6.00; at D(2) dopamine receptor, 6.70.

As to `Clc1ccccc1N1CCN(CCc2cc(Br)c3nc[nH]c3c2)CC1`, the figures for the pKi (in test [1]; at D(1A) dopamine receptor; at D(2) dopamine receptor) were 7.05, less than 6.00 and 7.07, respectively.

In the case of `Clc1cc(CCN2CCN(c3ncccn3)CC2)cc2[nH]cnc12`, the pKi in test [1] is 6.28; on D(1A) dopamine receptor, less than 6.00; at D(2) dopamine receptor, 6.26.

On to `FC(F)(F)c1cccc(N2CCN(CCc3cc(Br)c4nc[nH]c4c3)CC2)c1`, for which the pKi is 9.85 in test [1], less than 6.00 on D(1A) dopamine receptor and 8.24 on D(2) dopamine receptor.

Consider `Brc1cc(CCN2CCN(c3ncccn3)CC2)cc2[nH]cnc12`, for which the pKi is 6.89 in test [1], less than 6.00 on D(1A) dopamine receptor and 7.57 on D(2) dopamine receptor.

For `c1cnc(N2CCN(CCc3ccc4nc[nH]c4c3)CC2)nc1`, the pKi (in test [1]; on D(2) dopamine receptor) was less than 6.00 each time.

For the molecule `COc1ccccc1N1CCN(CCc2cc(Cl)c3nc[nH]c3c2)CC1`, the results for the pKi (in test [1]; on D(1A) dopamine receptor; at D(2) dopamine receptor) were 8.28, less than 6.00 and 8.26, respectively.

In the case of `FC(F)(F)c1cccc(N2CCN(CCc3ccc4nc[nH]c4c3)CC2)c1`, the pKi in test [1] is 7.48; at D(1A) dopamine receptor, less than 6.00; at D(2) dopamine receptor, 6.56.

Take `Clc1ccccc1N1CCN(CCc2ccc3nc[nH]c3c2)CC1`: the pKi in test [1] is 6.61; on D(2) dopamine receptor, 7.22.

With `COc1ccccc1N1CCN(CCc2cc(Br)c3nc[nH]c3c2)CC1`, the pKi in test [1] is 8.85; at D(1A) dopamine receptor it was less than 6.00; on D(2) dopamine receptor, 9.25.

As to `Clc1cc(CCN2CCN(c3ccccc3)CC2)cc2[nH]cnc12`, the results for the pKi (in test [1]; at D(1A) dopamine receptor; on D(2) dopamine receptor) were 7.05, less than 6.00 and 7.07, respectively.

In the case of `Clc1ccccc1N1CCN(CCc2cc(Cl)c3nc[nH]c3c2)CC1`, the pKi was 7.34 in test [1], less than 6.00 at D(1A) dopamine receptor and 7.72 at D(2) dopamine receptor.
